The structures appear in SMILES notation. pIC50: −log10 of the molar value. Some results are limits rather than exact numbers.

In test [1] the test system is HCT-116. Nature of the test: Antiproliferative activity against human HCT116 cells after 72 hrs by MTT assay. It counts as functional, cell-based. Particulars: HCT-116, 72 h. The method, boiled down: (§1)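 Cells grown to log phase in RPMI 1640 with 10% FBS, seeded at 2×10^4 cells/mL and incubated 24 h at 37 °C, 5% CO2. Compounds added, then 72 h at 37 °C. MTT (5 mg/mL stock) for 4 h, formazan dissolved in DMSO, absorbance read at 570 nm. Triplicate wells per concentration, three independent experiments. IC50 is the concentration giving 50% growth inhibition versus untreated control, reported as mean ± S.E.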
In general terms: Tetrazolium assays rely on reduction of a dye to a coloured formazan, in cell work by metabolically active cells.

The subject of test [2] is MGC-803. Nature of the test: Antiproliferative activity against human MGC803 cells after 72 hrs by MTT assay. The settings on record: MGC-803, 72 h. It counts as functional, cell-based. The essentials:
as §1

Another test deals with Huh-7. Nature of the test: Antiproliferative activity against human HuH7 cells after 72 hrs by MTT assay. The settings on record: Huh-7, 72 h. It counts as functional, cell-based. The method, boiled down:
as §1

The subject of test [3] is MGC-803. Description: Potency index, ratio of 5-Fluorouracil IC50 to compound IC50 for antiproliferative activity against human MGC803 cells. It counts as functional.
Test [4] concerns HCT-116. Nature of the test: Potency index, ratio of 5-Fluorouracil IC50 to compound IC50 for antiproliferative activity against human HCT116 cells. It counts as functional.

Consider `CC(=O)c1sc(N/N=C2/C=C(Nc3ccc(C)cc3)C(Nc3ccc(C)cc3)=NC2=O)nc1C`, for which the pIC50 in the test with HCT-116 [1] is 4.28; in the test with MGC-803 [2] it was 4.12; in the test with Huh-7 it was 4.14.

With `CC(=O)c1sc(N/N=C2/C=C(Nc3ccc(Br)cc3)C(Nc3ccc(Br)cc3)=NC2=O)nc1C`, the pIC50 in the test on HCT-116 [1] is 4.88; with MGC-803 [2], 5.04; with Huh-7, 4.75.

For the compound `O=c1[nH]cc(F)c(=O)[nH]1` [FLUOROURACIL], the pIC50 in the test on HCT-116 [1] is 4.95; with MGC-803 [2], 4.59; in the test with Huh-7, 5.25.

Turning to `CC(=O)c1sc(N/N=C2/C=C(Nc3cccc(C)c3)C(Nc3cccc(C)c3)=NC2=O)nc1C`, the pIC50 with HCT-116 [1], with MGC-803 [2] and in the test with Huh-7 was < 3.89 throughout.

As to `CC(=O)c1sc(N/N=C2/C=C(Nc3ccc(Cl)cc3)C(Nc3ccc(Cl)cc3)=NC2=O)nc1C`, the pIC50 is 5.08 with HCT-116 [1], 5.07 with MGC-803 [2] and < 3.89 in the test with Huh-7.

On to `COc1cccc(NC2=C/C(=N/Nc3nc(C)c(C(C)=O)s3)C(=O)N=C2Nc2cccc(OC)c2)c1`, for which the pIC50 in the test on HCT-116 [1], with MGC-803 [2] and in the test on Huh-7 was < 3.89 throughout.

For the compound `CC(=O)c1sc(N/N=C2/C=C(Nc3cccc(Br)c3)C(Nc3cccc(Br)c3)=NC2=O)nc1C`, the values for the pIC50 with HCT-116 [1], in the test on MGC-803 [2] and with Huh-7 were 4.65, 4.67 and < 3.89, respectively.

Consider `CC(=O)c1sc(N/N=C2/C=C(Nc3ccccc3C)C(Nc3ccccc3C)=NC2=O)nc1C`, for which the values for the pIC50 in the test with HCT-116 [1], with MGC-803 [2] and in the test with Huh-7 were < 3.89, 4.35 and < 3.89, respectively.

On to `CC(=O)c1sc(N/N=C2/C=C(Nc3cccc(F)c3)C(Nc3cccc(F)c3)=NC2=O)nc1C`, for which the pIC50 with HCT-116 [1] was 4.64; in the test on MGC-803 [2], 4.67; in the test on Huh-7, 4.23.

For the compound `COc1ccccc1NC1=C/C(=N/Nc2nc(C)c(C(C)=O)s2)C(=O)N=C1Nc1ccccc1OC`, the pIC50 is 4.07 in the test with HCT-116 [1], 4.29 in the test on MGC-803 [2] and 4.69 in the test with Huh-7.

In the case of `COc1ccc(NC2=C/C(=N/Nc3nc(C)c(C(C)=O)s3)C(=O)N=C2Nc2ccc(OC)cc2)cc1`, the pIC50 with HCT-116 [1] was < 3.89; in the test with MGC-803 [2] it was 4.08; in the test with Huh-7, < 3.89.

Regarding `CC(=O)c1sc(N/N=C2/C=C(Nc3ccccc3Cl)C(Nc3ccccc3Cl)=NC2=O)nc1C`, the pIC50 in the test on HCT-116 [1] was 5.09; in the test with MGC-803 [2] it was 5.50; with Huh-7, 4.67. For the same compound, the “Ratio IC50” value was 8.1 in the test with MGC-803 [3] and 1.4 with HCT-116 [4].

In the case of `CC(=O)c1sc(N/N=C2/C=C(Nc3cccc(Cl)c3)C(Nc3cccc(Cl)c3)=NC2=O)nc1C`, the pIC50 in the test with HCT-116 [1] was 4.98; in the test on MGC-803 [2] it was 5.29; with Huh-7, < 3.89.

With `CC(=O)c1sc(N/N=C2/C=C(Nc3ccccc3)C(Nc3ccccc3)=NC2=O)nc1C`, the pIC50 in the test on HCT-116 [1] is 4.60; with MGC-803 [2], 4.87; in the test on Huh-7 it was 4.72.

The pIC50 is the IC50 on a negative log10 scale, so that one unit is a factor of ten. Low readings indicate a large IC50, high ones a small IC50.

Values taken from ChEMBL document CHEMBL4251636, “Design, synthesis and biological evaluations of novel pyridone-thiazole hybrid molecules as antitumor agents” (Eur J Med Chem, 2018).
